mABHD4 FP = ABHD4 inhibitors, primary screen, biochemical, fluorescence polarization, mouse; (Lyso)-N-acylphosphatidylethanolamine lipase (Mus musculus), Q8VD66; purified mABHD4, FP-Rh probe fluorescence polarization; hit rate 0.54% among 370,000; inhibition, % at 8.92 µM;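 active means inhibition exceeding the mean over every tested compound plus 3 SD, cut at about 30% in these data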;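 further: 0% = plate median of compound wells and 100% = S159A mutant with DMSO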
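Doses – 8.92 µM, single dose · Material – wild-type mouse ABHD4 protein · Replication – single well per compound (singlicate) · Measure – percent inhibition of probe binding, normalized to plate controls · Schedule – 45 min compound pre-incubation plus 60 min probe step, 25 °C · Detection – fluorescence polarization with parallel and perpendicular emission, 525/598 nm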
rCAG RNA binder = binders of r(CAG) RNA repeats, primary screen, biochemical, fluorescence. inhibition, % at 3 µM. r(CAG) RNA repeat, TO-PRO-1 dye displacement fluorescence. hit rate 1.3% among 370,000;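 active means inhibition above the plate cutoff, the mean of all test compounds on that plate plus 3 SD, cut at about 35% in these data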;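 further: 0% = DMSO alone and 100% = 100 µM mitoxantrone as full dye displacement; higher means more dye released from RNA so lower well fluorescence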
HTRA1 inh = HTRA1 serine protease inhibitors, primary screen, biochemical, fluorescence polarization, HTS; Q92743; recombinant HTRA1, FP-rhodamine activity-based probe; inhibition, % at 5.96 µM; hit rate 0.5% among 340,000; AID 504803, 2011; in the data active means inhibition above about 36%;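 further: 0% = enzyme with DMSO and 100% = wells lacking enzyme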
Target sequence (Q92743 whole entry, looked up): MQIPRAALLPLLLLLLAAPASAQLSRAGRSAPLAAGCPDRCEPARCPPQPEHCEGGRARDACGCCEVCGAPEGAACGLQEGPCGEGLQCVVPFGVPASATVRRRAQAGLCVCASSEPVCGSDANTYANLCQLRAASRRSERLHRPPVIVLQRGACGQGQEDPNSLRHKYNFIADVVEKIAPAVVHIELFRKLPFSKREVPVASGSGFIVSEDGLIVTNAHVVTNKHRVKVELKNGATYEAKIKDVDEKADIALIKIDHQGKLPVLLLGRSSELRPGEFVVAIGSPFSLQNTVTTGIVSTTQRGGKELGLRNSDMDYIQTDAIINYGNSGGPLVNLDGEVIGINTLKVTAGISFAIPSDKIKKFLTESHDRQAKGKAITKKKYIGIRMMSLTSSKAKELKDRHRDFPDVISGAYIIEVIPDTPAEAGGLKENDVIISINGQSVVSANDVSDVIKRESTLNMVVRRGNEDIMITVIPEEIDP
PRMT1 inh = PRMT1 methyltransferase inhibitors, primary screen, biochemical, fluorescence polarization. inhibition, % at 2.79 µM. recombinant PRMT1, activity-based probe fluorescence polarization. hit rate 1.3% among 370,000;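 active means inhibition above about 21% made by adding two undisclosed values, limit read from the data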
SIAE inh = human SIAE inhibitors, primary screen, biochemical, fluorescence polarization, FP-Rh probe, 1536-well HTS. Sialate O-acetylesterase (Homo sapiens), Q9HAT2. SIAE FP-Rh probe binding. hit rate 0.69% among 370,000. AID 1053197, 2014. inhibition, % at 9.66 µM;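 active means inhibition above a cutoff: mean of compounds within the control limits plus 3 SD of those, cut at about 17% in these data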;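 further: 0% = plate median of compound wells and 100% = probe without SIAE protein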
PRMT1 inh conf = PRMT1 methyltransferase inhibitors, confirmation, biochemical, fluorescence polarization, triplicate | inhibition, % at 2.79 µM | shares compounds with PRMT1 inh | hit rate 42% among 3,300 | recombinant His-PRMT1, activity-based probe fluorescence polarization;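 active means mean inhibition across replicates above the hit cutoff derived for the earlier primary screen, cut at about 22% in these data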
Active calls of the source: *; · = no result shown. The list is not random: actives were taken first. Their share in the collection is about 3.3%.

SMILES | mABHD4 FP | rCAG RNA binder | HTRA1 inh | PRMT1 inh | SIAE inh | PRMT1 inh conf
Cc1ccc(-c2n[nH]c(=S)n2Cc2ccccc2)cc1 | 3 | 3 | -3 | 7 | 4 | ·
O=C(NCc1ccccn1)c1cccc(S(=O)(=O)Nc2ccc(SC(F)F)cc2)c1 | -14 | 18 | 0 | 78* | 0 | 40*
N#CC1=C(N)OC2=C(CC/C2=C\c2ccccc2)C1c1ccccc1 (stereo not drawn) | 0 | -3 | -21 | 27* | 6 | 48*
CCCCc1cc(=O)oc2cc(C)cc(OCC(=O)Nc3cccnc3)c12 | -6 | 0 | -8 | -3 | -12 | ·
Cc1ccc2nc(C)c3c(c2c1)COC3 | -1 | 1 | 4 | 1 | -1 | ·
Cn1c(=O)[nH]c(=O)c2c1nc(SCCN1CCCCC1)n2CCCc1ccccc1 | 0 | -6 | -2 | 57* | 0 | 46*
COc1ccc(O)c(/C=c2/sc3nc4cc(C)c(C)cc4n3c2=O)c1 | 9 | 21 | -56 | 39* | -58 | 70*
COc1ccc(CN(CCN2CCOCC2)C(=O)c2cccc(F)c2)cc1OC | -1 | 1 | · | 4 | 2 | ·
CC(=O)Nc1ccc(C2=NNC(=NCC3CCCO3)SC2)cc1 (stereo not drawn) | -3 | 17 | 4 | 41* | 0 | 33*
Cc1ccccc1-n1c(O)cc(=O)[nH]c1=S | 0 | 2 | -14 | 28* | -9 | 2
CN1OC[C@@H]2CN(C(=S)NCCc3ccccc3)[C@H](c3ccc(N4CCCCC4)cc3)C[C@@H]21 | 0 | 1 | · | -4 | 3 | ·
CC1(NC(=O)c2ccc(C#Cc3cccc(F)c3)cn2)COC1 | -2 | 0 | · | -2 | -3 | ·
O=C(O)c1oc2ccccc2c1CSc1ccccn1 | -6 | 4 | 10 | 4 | -12 | ·
C[C@@]12C(=O)N(CCc3c[nH]c4ccccc34)CC(=O)N1[C@H]1c3ccccc3OC[C@@H]1[C@@H]2c1ccccc1 | -8 | 3 | -15 | -2 | 0 | ·
Cc1cccc(OCCCN2CCC(C(O)(c3ccccc3)c3ccccc3)CC2)c1 | 4 | 0 | · | 4 | -7 | ·
CCCOC(=O)C1=C(C)N(C)C(=O)NC1c1cc2c(cc1[N+](=O)[O-])OCO2 (stereo not drawn) | 13 | 4 | 7 | 27* | 12 | 22*
CN(C)/C=C1/Sc2ccccc2C1=O | 2 | 3 | 1 | 57* | -1 | 29*
Cc1cc(NC(=O)CSc2[nH]c(=O)cc(C(F)(F)F)c2C#N)no1 | -2 | 6 | -23 | -4 | -6 | ·
O=C(CCc1nnc2ccc(NCc3ccc(F)cc3)nn12)NC1CCCC1 | -7 | -3 | 1 | 3 | 6 | ·
COc1ccc(-c2[nH]ncc2CN2CCCCCCC2)c(OC)c1 | -3 | 1 | 2 | -3 | -1 | ·
Cc1ccc2c(c1)c1c(n2CC(O)Cn2ccnc2C)C(=O)CCC1 (stereo not drawn) | -2 | 6 | -2 | 1 | 0 | ·
CCCCCNC(=O)C(c1ccccc1F)n1c(=O)c(-c2ccco2)nc2ccccc21 (stereo not drawn) | -26 | 40* | · | 31* | -22 | 25*
CCN(C(=O)CSc1nnc(-c2cccc(Cl)c2)n1N)c1c(N)n(Cc2ccccc2)c(=O)[nH]c1=O | 5 | 0 | -8 | 32* | 0 | 38*
CCOC(=O)[C@@]12CCCC3=C1N(CCC3)C(=O)[C@H]2CC(=O)NCc1cccc2ccccc12 | 0 | 2 | · | -3 | 1 | ·
CCC(=O)Nc1nc(C)c(-c2csc(Nc3cccc(O)c3)n2)s1 | -3 | 17 | 12 | 49* | 14 | 5
SMILES | mABHD4 FP | rCAG RNA binder | HTRA1 inh | PRMT1 inh | SIAE inh | PRMT1 inh conf
CC(=O)OCCNc1cc(Sc2nc3ccccc3[nH]2)c2nonc2c1[N+](=O)[O-] | 19 | 12 | -4 | 92* | -6 | 52*
O=C(Nc1cc(F)cc(F)c1)c1ccc(NCCc2ccccc2)c([N+](=O)[O-])c1 | -11 | -3 | -3 | 0 | 3 | ·
COc1cc(/C=C2\COC/C(=C\c3cc(OC)c(OC)c(OC)c3)C2=O)cc(OC)c1OC | -1 | 0 | 3 | 2 | -4 | ·
COc1ccc(NC(=O)c2cc(C3CCCCN3C(=O)c3ccc4c(c3)CCO4)on2)c(C)c1 (stereo not drawn) | -14 | 3 | · | 6 | -3 | ·
CCOc1ccc(-n2ccnc(SCC(=O)Nc3ccc(OC)cc3OC)c2=O)cc1 | -3 | 3 | -4 | 27* | -1 | 27*
CN1/C(=C/C(=O)c2cccs2)Sc2ccccc21 | 4 | 0 | -3 | 25* | 7 | 1
Cc1cc(C)nc(SCC(=O)c2cc3ccccc3oc2=O)n1 | 4 | 6 | 1 | 25* | 5 | 8
CC(=O)c1ccc(N2Cc3ccccc3C2=NC(=O)c2cccs2)cc1 | 0 | 0 | 5 | -2 | -6 | ·
Cc1ccc(O)c(N=Cc2sc3ccccc3c2Cl)c1 | 25 | 3 | 25 | 1 | 9 | ·
CCCNC(=O)c1cc(C2CCCCN2C(=O)c2ccc3c(c2)CCO3)on1 (stereo not drawn) | 3 | 1 | · | -1 | 6 | ·
Cc1ccc2sc(C)[n+](CCC(C)S(=O)(=O)[O-])c2c1 (stereo not drawn) | -4 | 11 | -2 | 57* | -3 | 31*
Oc1ccc(CNc2cccc(F)c2)c2cccnc12 | 21 | · | · | 63* | 7 | 48*
Nc1ncnc2c1nc(SCCO)n2Cc1ccccc1 | -1 | -3 | 7 | 3 | -2 | ·
CC(C)C[C@H]1COc2cccc(F)c2S(=O)(=O)N1Cc1cn(CCC2OCCCO2)nn1 | 3 | 2 | · | -1 | -7 | ·
O=C(NC1CCCC1)C(c1ccccc1F)N(C(=O)c1csnn1)c1ccccc1 (stereo not drawn) | 1 | -1 | -4 | -2 | 2 | ·
Cc1ccc(-c2nc3cnccn3c2Nc2ccc3c(c2)OCCO3)o1 | 1 | -1 | 11 | 27* | 5 | 2
CCOc1cc(/C=C(\C#N)C(=O)Nc2ccc(S(N)(=O)=O)cc2)ccc1OCCN1CCOCC1 | 1 | 3 | 2 | 0 | -2 | ·
CN=C(c1ccco1)n1c(=S)nc(-c2ccco2)n(C)c1=S | 8 | 11 | 3 | 30* | 1 | 23*
COc1cccc(NC(=O)c2nc(S(C)(=O)=O)ncc2Cl)c1 | -12 | -1 | -26 | 40* | -2 | 14
Cc1cc(Br)cc(Cl)c1OCC(=O)N1CCN(C(=O)c2ccco2)CC1 | 3 | 0 | 1 | 3 | 3 | ·
O=C(c1cc(C2CC2)on1)N(C1CCCCC1)C1CCCCC1 | -4 | 0 | · | -2 | -3 | ·
CCCN1CCCCC(NC(=O)c2cccs2)C1=O (stereo not drawn) | 2 | 0 | · | -1 | -8 | ·

Bioassay records as filed in PubChem.
